# Fewer inactive variants are shown than the library holds.
# B1: tRNA (parent)
# chain: GUUCCGUUGGCGUAAUGGUAACGCGUCUCCCUCCUAAGGAGAAGACUGCGGGUUCGAGUCCCGUACGGAACG
# Variants of: B1
# Assay: yeast fitness relative to wild type (ratio to wild type); higher = fitter; tRNA-Arg(CCU), competitive growth, 37 C, YPD
# In short: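 Variants of the tRNA-Arg(CCU) gene, chemically synthesised with a 3% per-site mutation rate at 69 sites, were placed at the native genomic locus in Saccharomyces cerevisiae. The pooled strains were competed in YPD at 37°C for 24 hours in six parallel replicates. Gene amplicons from the start population and from each end population were read by 100-nucleotide paired-end sequencing. Darwinian fitness relative to wild type came from changes in genotype frequencies; genotypes needed ≥ 100 starting reads, and estimates < 0.5 were set to 0.5.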
row,Variant,yeast fitness
1,GUUCCGUUGGCGUAAUGGUAAAGCGUCGCCCUCCAAAGGAGAAGACUGCGGGUUCGAGUCCCGUACGGAACG,0.571
2,GUUCCGUUGGCGUAAUGGUAAAGCGACUCCCUCCUAAGGAGAAGACUGCGGGUCCGAGUCACGUACGGAACG,0.612
3,GUUCCGUUGGCGUAAUGGUAAAGCGUCUCCCUCCUAAGGAGAAGACAGCGGGUUCAAGUUCCGUACGGAACG,≤ 0.5
4,GUUCCGUUGGCGUAAUGGUAAAGCGUCUCCCUCCGAAGGAGAAGACUGCGGGUUCGAGUCCCGUAGGGUACG,≤ 0.5
5,GUUCCGUUGGCGUAAUGGUAAAGCGUCUCCCUCCUAAGGAGAAGACUGCGGGUUCGAGUCCCGUACCGAACG,0.701
6,GUUCCGUUGGCGUAAUGGUAAAGCGUCUCCCUCCUAAGGAGAAGACUGCGGGUUCGAGUCCCGUACAGAACG,0.888
7,GUUCCGUUGGCGUAAUGGUAAAGCGCCUCCCUCCUAAGGAGAAGACCGCGGGUUCGGGUCCCGUAAGGAACG,0.565
8,GUUCCGUUGGCGUAAUGGUAAAGCGUCACCCUCCUAAGGAGAAGACUGCGGGGUCGAGUCCCGUACGGAACG,≤ 0.5
9,GUUCCGUUGGCGUAAUGGUAAAGCGUCUCCCUCCUAAGGAGAAGACUGCGCGUUCGAGUUCCGUACGGAACG,≤ 0.5
10,GUUCCGUUGGCGUAAUGGUAAAGCGCCUCCCUCCUAAGGAGAAGACUGCGGGUUCGAGUCCCGUACGGAACG,0.848
11,GUUCCGUUGGCGUAAUGGUAAAGCGUCGCCGUCCUAAGGAGUAGACUGCGGGUUCGACUCCCGUACGGAACG,≤ 0.5
12,GUUCCGUUGGCGUAAUGGUAAAGCGUCUCCCGCCUAUGGAGAAGACUGCGGGUUCGAGUCCCGUACGGAACG,≤ 0.5
13,GUUCCGUUGGCGUAAUGGUAAAGCGUCACCCUCCUAAGCAGAAGACUGCGGGUUCGAGUCCCGUACGGAACG,≤ 0.5
14,GUUCCGUUGGCGUAAUGGUAAAGCGUCACCCUCCUAAGGAGAAGACGGCGGGUUCGAGUCCCGUACGGAACG,≤ 0.5
15,GUUCCGUUGGCGUAAUGGUAAAGCGUCGCCCUCCUAAGGAGAAGACUGCGGGUUCGAGUCCCGUACGGAACG,0.625
16,GUUCCGUUGGCGUAAUGGUAAAGCGUCCCCCUCCUAAGGAGAAGACUGCGGGUUCGAGUCCCGUACGGAACG,0.852
17,GUUCCGUUGGCGUAAUGGUAAAGCGUCUCCCUCCUAAGGAGAAGACUGCGCGUUCGAGUCCCGUACGGAACG,0.719
18,GUUCCGUUGGCGUAAUGGUAAAGCGUCACCCUCCUAAGGUGAAGACUGCGGGUUCGAGUCACGUACGGAACG,≤ 0.5
19,GUUCCGUUGGCGUAAUGGUAAAGCGUCUCCCUCCUAAGGAGAAGACAACGGGUUCGAGUCCCGUACGGAGCG,≤ 0.5

row,Variant,yeast fitness
1,GUUCCGUUGGCGUAAUGGUAAAGCGUCUCCCUCCUAAGGAGAAGACUGCGGAUUCGAGUCCCGUACGGAACG,0.637
2,GUUCCGUUGGCGUAAUGGUAAAGCGUCUCCCUCCUAAGGAGAAGACUGCGGCUUCGAGUCCCGUACGGAACG,0.665
3,GUUCCGUUGGCGUAAUGGUAAAGCGUCGCCCUCCUAAGGAGAAGACUGCGGGUUCGACUCCCGCACGGAACG,≤ 0.5
4,GUUCCGUUGGCGUAAUGGUAAAGCGUCGCCGUCCUAAGGAGUAGACUGCGGGUUCGAGUCCCGUACGGAACG,≤ 0.5
5,GUUCCGUUGGCGUAAUGGUAAAGCGUCGCCCUCCUAAGGAGAAGACUGAGGGUUCGAGUCACGUACGGAACG,≤ 0.5
6,GUUCCGUUGGCGUAAUGGUAAAGCGUCUCCCUCCAAGGGAGAAGACUGCGGGUUCGAAUCCCGUACGGAACG,≤ 0.5
7,GUUCCGUUGGCGUAAUGGUAAAGCGUCUCCCUCCUAAGGAGAAGACAGCGGGUUCGAGUCCCGUUCGGAACG,≤ 0.5
8,GUUCCGUUGGCGUAAUGGUAAAGCGUCUCCCUCCUAAGGAGAAGACAGCGGGUUCGAGUCCCGUGCGGAACG,0.573
9,GUUCCGUUGGCGUAAUGGUAAAGCGACUGCCUCGUAAGGAGAAGACUGCGGGUUCGAGUCCCGUGCGGCACG,≤ 0.5
10,GUUCCGUUGGCGUAAUGGUAAAGCGUCACACUCCUAAGGAGAAGACUGCGGGUUCGAGUCCCGUACGGAACG,0.72
11,GUUCCGUUGGCGUAAUGGUAAAGCGUCCCUCUCCUAAGGAGAAAACUGCGGGUUCGAGUCCCGUACGGAACG,≤ 0.5
12,GUUCCGUUGGCGUAAUGGUAAAGCGUCUCCCUCCUAAGGAGAAGACUGCGGGUUCGAAUUCCGUACGGAACG,≤ 0.5
13,GUUCCGUUGGCGUAAUGGUAAAGCGUCUCCCUCCUAAGGAGAAGACCGCGGGUUCGAGUCCCGUACGGAACG,0.882
14,GUUCCGUUGGCGUAAUGGUAAAGCGUCUCCCUCCUAAGGAGAAGACAACGGGUUCGAGUCCCGUACGGAACG,0.505
15,GUUCCGUUGGCGUAAUGGUAAAGCGUCUCCCUCCAAAGGAGAAGACUGCGGGUUCGAGUCCCGUACGGAUCG,≤ 0.5
16,GUUCCGUUGGCGUAAUGGUAAAGCGUCUCCCUCCUAAGGAGAAGACCGCGGGUUCGAGUCGCGUACGGAACG,≤ 0.5
17,GUUCCGUUGGCGUAAUGGUAAAGCGUCUCCCUCCUAAGGAGAAGACCGCGGGUUGGAGUCCCGUACGGAACG,0.536
18,GUUCCGUUGGCGUAAUGGUAAAGCGACUGCCUCCUAAGGAGAAGACUGCCGGUUCGAGUCCCGUACGGAACG,≤ 0.5
19,GUUCCGUUGGCGUAAUGGUAAAGCGUCUCCCUCCUAAGGAGAAGACAGCGGGUUAGAGUCCCGUACGGAACG,≤ 0.5

# Source: the RNAGym collection of RNA variant scans (doi:10.1126/science.aae0568)
